Source: PubChem BioAssay (several laboratories)
In the library only some 2.3% were active in any assay of this set; here they are far more common.
T cell HTS = modulators of CD8 T cell-vesicle binding, primary screen, mouse 2C CD8+ T cells, flow cytometry | 2C CD8+ T cell-vesicle binding; hits give low values | 330,000 compounds, 0.068% hits | response (vesicle binding), % at 7 µM;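 active means response, share of CD8 T cells binding vesicles, and their 90th percentile fluorescence all below set limits, cut at about 80% in these data, passing the limit was not always enough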;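 further: values below 100% mean blocked vesicle binding to the CD8+ T cells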
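Also added: QL9-peptide-loaded Drosophila micro-vesicles bearing Ld, ICAM-1 and B7-1; Test system: purified 2C TCR transgenic mouse naive CD8+ T cells; Measured by: cytometric PE anti-B7-1 and Alexa647 anti-CD8 signals after 1% paraformaldehyde fixation; Timing: binding step 1.5 h, 37 °C, antibody labelling 20 min, ice.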
p-CIP stab down = p/CIP-EGFP fusion destabilizers, primary screen, fluorescence, F442A cells; Q05BA5; 290,000 compounds, 0.01% hits; AID 1984, 2009; decrease of EGFP signal, % at 10 µM; 16 h;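 active means EGFP signal decrease of at least 30% at 10 µM or well 3 SD below plate mean, unless failing retest; inactive means the rest, including hits failing retest or dose response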
GPR7 antagonist = GPR7 receptor antagonists, primary screen, cell-based, fluorescence, single concentration; Neuropeptides B/W receptor type 1 (Homo sapiens), P48145; GPR7-expressing cells, fluorescence antagonist assay; inhibition, % at 4.4 µM; 290,000 compounds, 1.1% hits; in the data active means inhibition above about 16%, passing the limit was not always enough;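 further: cells stimulated with the agonist NPW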
Target sequence (P48145 whole entry, looked up): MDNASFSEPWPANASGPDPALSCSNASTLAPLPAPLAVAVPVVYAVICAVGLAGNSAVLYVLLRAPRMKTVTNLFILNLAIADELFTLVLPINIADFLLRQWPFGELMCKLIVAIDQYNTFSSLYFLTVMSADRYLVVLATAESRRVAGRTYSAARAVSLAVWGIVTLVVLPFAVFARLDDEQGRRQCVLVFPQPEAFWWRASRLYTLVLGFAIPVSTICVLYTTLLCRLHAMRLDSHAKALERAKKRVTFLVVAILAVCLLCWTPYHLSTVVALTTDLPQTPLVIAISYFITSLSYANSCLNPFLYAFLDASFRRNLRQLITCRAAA
CHT allo act = CHT positive allosteric modulators, primary screen, cell-based, membrane potential dye, choline EC20 | CHT-expressing cells; hits give high values; LV-AA mutant CHT in HEK293 cells | B-score at 10 µM | 310,000 compounds, 0.49% hits;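 active means initial fluorescence not abnormally high and integrated response B-score, plate-corrected, over 3 SD above library mean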
CHT block = inhibitors of human choline transporter CHT; High affinity choline transporter 1 (Homo sapiens), Q9GZV3; CHT-expressing cells, membrane potential dye, choline response; hits give low values; B-score at 10 µM; 310,000 compounds, 0.86% hits; AID 488975, 2010;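 active means B-score over 3 SD under the library average, and starting fluorescence ratio not unusually high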;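 further: choline stimulus applied at its EC90 after an EC20 pre-addition; B-score computed on integrated fluorescence ratio after choline addition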
DSG3 Ab inh = inhibitors of pemphigus antibody binding to DSG3, primary screen, biochemical, bead-based, flow cytometry, scFv-GFP | Desmoglein-3 (Homo sapiens), P32926 | DSG3-coupled beads, scFv-anti-DSG3-GFP binding; hits give low values | binding (percent of control), % at 10 µM | 310,000 compounds, 0.48% hits | AID 588358, 2011;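 active means binding more than 3 SD below its plate's average and above zero; inconclusive means below that plate limit but binding exactly zero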;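 further: hits lower antibody fragment binding to DSG3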
GPR7 antag cf = GPR7 receptor antagonists, confirmation, cell-based, fluorescence, single concentration; shares compounds with GPR7 antagonist; GPR7-expressing cells, calcium fluorescence antagonist mode; inhibition, % at 4.4 µM; 2,400 compounds, 52% hits; AID 1952, 2009; in the data active means inhibition above about 24%;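 further: stimulated with the GPR7 agonist NPW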
MCHR1 antagonist = MCHR1 antagonists in cells, counter-screen for GPR7 antagonist project, cell-based, fluorescence, human; shares compounds with GPR7 antagonist; MCHR1-expressing cells, fluorescence antagonist assay; AID 2148, 2009; inhibition, % at 4.4 µM; 2,400 compounds, 62% hits; in the data active means inhibition above about 22%
Numbers stand for hits; 0 = inactive; ? = inconclusive; - = no result given.

SMILES	T cell HTS	p-CIP stab down	GPR7 antagonist	CHT allo act	CHT block	DSG3 Ab inh	GPR7 antag cf	MCHR1 antagonist
CCC(=O)N1CCN(c2ccccc2NC(=O)COc2ccc(C(C)C)cc2)CC1	0	0	27	0	0	0	0	0
COC1C(CO)OC(n2c3c(Cl)cccc3c3c4c(c5c6cccc(Cl)c6[nH]c5c32)C(=O)NC4=O)C(O)C1O (centres undefined)	-	-	-	-	-	0	-	-
CCn1c(CNc2ccc(Cl)cc2)nnc1SCCN1CCCCC1	0	0	-	0	0	0	-	0
N=c1c2c(-c3ccccc3)c(-c3ccccc3)n(Cc3ccco3)c2ncn1Cc1ccccc1	0	0	24	0	0	0	58	92
N#Cc1ccc(NC(=O)Nc2cccc(C#N)c2)cc1	0	0	25.4	0	0	0	36.0	55.1
CCC(C)Sc1nc2c(c(=O)[nH]1)C(c1cccs1)C1=C(CCCC1=O)N2 (centres undefined)	0	0	31.9	0	0	0	25.0	29.8
CC(C)(C)OC(=O)N1CCc2onc(-c3ccc(N)cc3)c2C1=O	-	-	-	-	-	0	-	-
CCn1c(CNc2ccc(Cl)cc2)nnc1SCc1ccc(Cl)cc1	0	0	34	0	0	0	41	45
COc1cc(/C=C/C(C)=NNc2ccccc2)ccc1O	-	-	-	-	-	0	-	-
Cc1ccc(C2CC(c3ccccc3C)n3nc(N)nc3N2)cc1 (centres undefined)	0	0	26.4	0	0	0	0	0
COc1ccc2c(Cl)cc(NC(=O)Nc3c(C)cccc3C)nc2c1	-	-	-	-	-	0	-	-
CC(=O)N1CCOC12CCN(Cc1ccccc1)CC2	-	-	-	-	-	0	-	-
CCCS(=O)(=O)c1nc(S(=O)(=O)c2ccc(C)cc2)c(N2CCC(C)CC2)s1	0	0	0	0	0	0	-	-
CCCCn1c(N)c(N(CC(C)C)C(=O)c2cccc(S(=O)(=O)N3CCCCCC3)c2)c(=O)[nH]c1=O	0	0	28	0	0	0	0	0
CC(=O)NCCc1nc2cc(NC(=O)c3cccc([N+](=O)[O-])c3)ccc2n1C	0	0	0	0	0	0	-	-
COc1ccc(NC(=O)c2ccc(CN3CCN(c4ccccc4)CC3)cc2)cc1	0	0	0	0	0	-	-	-
Cc1ccc([C@@H]2C[C@H]3[C@@H](CN2S(=O)(=O)c2ccc(Cl)cc2)C(=O)C[C@@H](c2ccc(Cl)cc2)N3S(=O)(=O)c2ccccc2C)cc1	-	-	-	-	-	0	-	-
CCOC(=O)c1c[nH]c2c(C)ccc(Cl)c2c1=O	0	0	0	0	0	0	-	-
CCOC(=O)CN1C(=O)S/C(=C/c2ccc(N3CCCCC3)o2)C1=O	0	0	0	0	0	0	-	-
O=C(N/N=C/c1ccncc1)c1ccccc1OCc1ccc(Br)cc1	0	0	31	0	0	0	25	43
COc1ccc(Cl)cc1NC(=O)Nc1ccccc1C(N)=O	0	0	30.2	0	0	0	0	0
CCc1nnc(NC(=O)CSc2nnc(-c3ccccc3OC)n2-c2ccc(C)cc2)s1	0	0	0	0	0	0	-	-
COc1ccc(CNCCC(c2ccc(F)cc2)c2ccc(OC(C)C)cc2)cc1OC (centres undefined)	0	0	32	0	0	0	43	77
O=C(CSC1=NCCS1)NC(NC(=O)CSC1=NCCS1)c1ccccc1	0	0	29	0	0	0	0	0
COc1ccc(NS(=O)(=O)c2cccc(C(=O)NCC(c3ccc(F)cc3)N3CCOCC3)c2)cc1 (centres undefined)	0	0	31	0	0	0	27	0
SMILES	T cell HTS	p-CIP stab down	GPR7 antagonist	CHT allo act	CHT block	DSG3 Ab inh	GPR7 antag cf	MCHR1 antagonist
CCOC(=O)CCc1c(C)c2ccc(OCC)c(C)c2oc1=O	0	0	32	0	0	-	42	30
c1ccc(Nc2c3c(nc4ncnn24)CCC3)cc1	0	0	0	0	0	0	-	-
CC1(c2ccc(OC(F)F)cc2)NC(=O)N(CC(=O)Nc2ccc(F)cc2)C1=O (centres undefined)	0	0	43	0	0	0	54	48
CC(C)Cc1cc(C(=O)N2CCCC(CO)(Cc3ccc(F)cc3F)C2)n[nH]1 (centres undefined)	0	0	-	0	0	0	-	0
Cc1ccc(S(=O)(=O)N2CCCCC2)cc1C(=O)N(C)CCOc1ccccc1	0	0	23	0	0	0	0	22
Cc1ccc(S(=O)(=O)N(C)c2ccc(C(=O)N3CCc4ccccc4C3)cc2)cc1	0	0	0	0	0	-	-	-
COc1ccccc1N1CCN(S(=O)(=O)CCNC(=O)c2cccs2)CC1	-	-	-	-	-	0	-	-
O=C(c1ccc(S(=O)(=O)Cc2cc(F)ccc2F)c([N+](=O)[O-])c1)N1CCOCC1	-	-	-	-	-	0	-	-
Cn1c(=O)c2c(nc(CN3CCc4ccccc4C3)n2Cc2cccc(Cl)c2)n(C)c1=O	0	0	24	0	0	0	0	0
O=C(OCc1ccccc1)C1=NNC2C(=O)N(c3ccccc3)C(=O)C12 (centres undefined)	0	0	23	0	0	0	0	0
CCn1c(-c2ccccc2Cl)nn(CC(=O)Nc2ccc(OC)cc2)c1=S	0	0	0	0	0	0	-	-
Cc1ccccc1C(=O)Nc1c2c(nn1C(C)(C)C)CS(=O)(=O)C2	0	0	22	0	0	0	0	0
COC(=O)c1c(C)[nH]c(C(=O)OC(C)C(=O)NC2CCCCC2C)c1C (centres undefined)	-	-	-	-	-	0	-	-
COc1cccc(NC(=O)CCC2CCN(C(=O)C(OC)c3ccccc3)CC2)c1 (centres undefined)	-	-	-	-	-	0	-	-
COc1ccccc1NC(=O)CCNC(=O)C1CCN(S(=O)(=O)c2ccccc2)CC1	-	-	-	-	-	0	-	-
CCOC(=O)c1c(NC(=O)CN2C(=O)NC(C)(c3ccc(OC(F)F)cc3)C2=O)sc(C)c1C (centres undefined)	0	0	71	0	0	0	68	86
